T cell HTS – T cell immune modulation candidate; 2C CD8+ T cell-vesicle binding, flow cytometry; stronger effect = lower value; response (vesicle binding), % at 7 µM; hit rate 0.068% among 330,000;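 active = response, share of CD8 T cells binding vesicles, and their 90th percentile fluorescence all below set limits, cut at about 80% in these data, passing the limit was not always enough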;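 note: values below 100% mean blocked vesicle binding to the CD8+ T cells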
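Read-out – percent CD8+ FL2 mean versus row control · System – murine 2C transgenic CD8+ T lymphocytes · Times – 1.5 h cell–vesicle binding at 37 °C, then 20 min icy labelling · Control set – naked vesicles low, QL9 vesicles with vehicle high · Detection – cytometric PE anti-B7-1 and Alexa647 anti-CD8 signals after 1% paraformaldehyde fixation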
ALR H2O2 inh – inhibitors of human sulfhydryl oxidase ALR; P55789; purified ALR, DTT oxidation, H2O2 HRP-luminol luminescence; inhibition, % (concentration not given with the values); hit rate 3.8% among 290,000; AID 485317;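 active = mean replicate inhibition above about 79%, with every replicate also reaching it, limit read from the data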
Target sequence (P55789 whole entry, looked up): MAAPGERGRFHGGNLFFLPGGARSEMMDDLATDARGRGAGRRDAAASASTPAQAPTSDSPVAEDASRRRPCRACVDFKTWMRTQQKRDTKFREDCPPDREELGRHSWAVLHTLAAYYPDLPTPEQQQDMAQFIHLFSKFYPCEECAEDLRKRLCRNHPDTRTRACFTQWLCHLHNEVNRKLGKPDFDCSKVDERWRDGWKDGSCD
N-glyco inh – N-linked glycosylation inhibition; D54 ERlucT glycosylation luciferase reporter, 24 h; percent of 100 nM tunicamycin response; reporter increase, % at 12.5 µM; hit rate 0.23% among 360,000; AID 588692;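 active = mean luciferase reporter signal, scaled so untreated is 0 and the glycosylation-blocking control 100, at or above a set limit in every replicate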;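 note: luciferase carries N-glycosylation sites so blocking glycosylation raises the light; 0% = median of neutral control wells and 100% = median of 100 nM tunicamycin wells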
* hit, by the source's call; i = inactive; x = no result shown. The entries come from a sample that favours hits as a whole.

SMILES | T cell HTS | ALR H2O2 inh | N-glyco inh
Cc1sc2ncn(CC(=O)Nc3cccc(S(N)(=O)=O)c3)c(=O)c2c1-c1ccccc1 | 530 | 5 | 1
CN(C(=O)COc1ncnc2sccc12)C1CCCCC1 | 576 | x | 0
O=C(NCc1ccccc1)c1cc(C2CCCCN2S(=O)(=O)c2ccccc2)on1 (configuration not stated) | x | x | -2
CC(C)C[C@@H](CN1CCC[C@@H]1CN1C(=S)NC[C@@H]1Cc1ccc(O)cc1)N1C[C@H](Cc2ccc(O)cc2)N(CC2CCCCCC2)C1=S | x | x | -3
O=C(CCc1ccc(O)c(O)c1)NNC(=S)NCCc1ccccc1 | 233 | 99* | 1
Cc1ccc(S(=O)(=O)N2CCN(C(=O)COC(=O)/C=C/c3ccccc3)CC2)c(C)c1 | 956 | 4 | -1
O=C(O)COc1ccccc1O | 417 | 43 | -2
COc1ccc(Cn2nnnc2C(c2cccs2)N2CCN(c3ccccc3)CC2)cc1 (configuration not stated) | 614 | 5 | -2
CCOc1ccc(S(=O)(=O)N2CCC(C(=O)N3CCCCCC3)CC2)cc1C | 154 | -1 | 6
CCOC(=O)N1CCN(C(=O)c2cc3cc(OC)c(OC)cc3[nH]2)CC1 | 178 | -22 | -1
CCn1c(SCC(=O)Nc2cccc(F)c2)nc2c(c1=O)SC(C)C2 (configuration not stated) | 575 | x | 3
COc1cc(/C=N/NC(=O)c2cccnc2)cc(Br)c1O | 365 | 81* | 0
CC(C)c1cccc(C(C)C)c1NC(=O)CN1C(=O)NC2(CCCCCCC2)C1=O | 184 | 1 | 1
CCc1ccc(NC(=O)CSC2=C(C#N)C(c3ccco3)C3=C(CCCC3=O)N2)cc1 (configuration not stated) | 246 | -11 | -2
O=C1c2ccccc2C(=O)c2c(NCCCN(CCO)CCO)cccc21 | x | x | 116*
Cc1ccc(S(=O)(=O)NC(=O)c2cc(C)n(-c3ccccc3)c2C)cc1 | 178 | 39 | 4
N#CCCN(CCCN1CCOCC1)CN1C(=O)c2ccccc2C1=O | x | x | -2
Cn1nc(-c2ccc(Cl)cc2)c2cc(C(=O)NCC3CCCO3)sc21 (configuration not stated) | 311 | 93* | 4
Cc1cccc2cc(CN(CC(C)C)S(=O)(=O)c3ccccc3)c(=O)[nH]c12 | 380 | -1 | -4
OC[C@@H](O)C1OC2NC(=S)OC2C1O (some centres not stated) | 543 | -3 | -1
COc1ccc(-c2nc(=S)[nH][nH]2)cc1OC | 446 | 100* | 2
Cc1nc(C)c(C(=O)OCC(=O)Nc2ccccc2)s1 | 538 | x | -1
OCCNc1nc(N2CCN(c3ccccc3)CC2)nc2ccccc12 | 250 | 98* | 6
COc1cc(OC)nc(Nc2nc(CN)cs2)n1 | x | x | 3
Cc1ccc(-c2nc(CS(=O)CC(=O)NCCN3CCCC3)c(C)o2)cc1 (configuration not stated) | 309 | 99* | 1
SMILES | T cell HTS | ALR H2O2 inh | N-glyco inh
COc1cc2c(cc1OC)C(=O)C(Br)CC2 (configuration not stated) | x | x | 13
Cc1cc(=O)[nH]c(SCC(=O)Nc2ccc(C)c(S(=O)(=O)N3CCCCC3)c2)n1 | 450 | 71 | 2
C/C(N)=C(/C#N)C(=O)COC(=O)C1CSC2(c3ccc(F)cc3)CCC(=O)N12 (configuration not stated) | 128 | x | 2
Cc1ccc(-c2nc3ncccn3c2Nc2ccc3c(c2)OCO3)o1 | 92 | 99* | 1
CCOC(=O)C1CCN(S(=O)(=O)c2cccc(-c3cn4cc(C)ccc4n3)c2)CC1 | 198 | -4 | -1
CCOC(=O)c1sc(=S)n(C)c1N | 216 | 99* | 1
O=C(C1=C(O)C(=O)N(c2ccccc2)C1c1ccc([N+](=O)[O-])cc1)c1cccs1 (configuration not stated) | 194 | 89* | 1
Cc1nc(N)sc1N=Nc1ccc(F)cc1 | 334 | 98* | -1
CCC(=O)N1CCc2cc(S(=O)(=O)NCCC(=O)N3CCN(c4ccccc4)CC3)ccc21 | 260 | 6 | -2
CCN(CC)CCCn1c2c(c(SCC(=O)Nc3nc4ccccc4s3)nc1=O)CCC2 | 186 | 99* | -4
CCN1CCC[C@H]1CNCCCn1cnc2c(SC)ncnc21 | x | x | 0
Cc1ccc(-c2cc(C(=O)NCC3CCCO3)no2)cc1 (configuration not stated) | 552 | -3 | -6
N#CCCn1c(=S)[nH]c2ccccc21 | 269 | 28 | 1
CCCCCCN1CC(=O)N2Cc3[nH]c4ccccc4c3C[C@H]2C1=O | 141 | 0 | 5
COc1ccc(S(=O)(=O)Nc2cc(Sc3ncn[nH]3)c(O)cc2C)cc1 | i | 98* | 2
Oc1ccc(-c2nc(=S)[nH][nH]2)cc1 | 243 | x | 2
C[C@@H]1CN([C@@H](C)CO)C(=O)c2cc(Br)cnc2O[C@H]1CN(C)C(=O)c1ccc2c(c1)OCO2 | x | x | 4
CCOc1ccc(/C=C/C(=O)c2cc(Br)ccc(=O)c2O)cc1 | 842 | 96* | 3
COc1ccc(OC)c(S(=O)(=O)NCC(c2ccc3c(c2)OCO3)N2CCOCC2)c1 (configuration not stated) | 327 | -4 | 2
COc1ccc(C2=CC(=O)CC(c3ccc(OC)cc3)C2)cc1 (configuration not stated) | 131 | x | 2
CCC(C)[C@H](NC(=O)[C@H](Cc1ccccc1)n1c(=O)[nH]c2ccccc2c1=O)C(=O)N1CCC(C(=O)O)CC1 (some centres not stated) | 292 | 1 | 4
COc1ccc(C(=O)NCC(c2cccnc2)N2CCN(c3ccc(F)cc3)CC2)cc1OC (configuration not stated) | 364 | 86* | 0

Screening results as filed in PubChem.
